We go through twelve molecules from publication PMC9509476 (Cell systems, 2022).

Data set [1] deals with p38 activity. The data set can be described thus: single-cell p38 activity reporter. The data set is classed as cell-based. As to conditions: RPE1 p38 reporter; for influence on p38 activity (two-sided t-test): 1 μM, 48 hours. Put shortly: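 RPE1 cells stably carrying a p38 kinase translocation reporter, grown in DMEM/F12 with 10% FBS at 37C, 5% CO2. Plated at 1000 cells/well, then given test compound at 1 or 10 μM for 48 h, 4 wells per concentration. Single-cell activity taken as median cytoplasmic-ring (5-pixel) over nuclear reporter intensity, normalised to same-plate/column DMSO. Significance by t-test or KS test with Benjamini-Hochberg adjustment.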

The subject of data set [2] is PPARG. Description: PPARG. The data set is classed as cell-based. As to conditions: bladder cancer cell line, absence or presence of Rosiglitazone.
In data set [3] the test system is KP230 cells. As to conditions: 10 μM.
For data set [4], the system named is U2OS. The data set can be described thus: proliferation in U2OS Cell Painting images. The data set is classed as cell-based.
Data set [5] deals with PAX8. As to conditions: ref PubChem; cited from earlier work.
Data set [6] has as its target human CSNK1A1 (Homo sapiens, UniProt P48729). The data set can be described thus: CSNK1A1 enzymatic mobility shift assay. The data set is classed as biochemical.
Data set [7] has as its system native kinases. The data set can be described thus: full KINOMEscan panel. The data set is classed as binding.
Data set [8] relates to HT29 cells. As to conditions: six hours of treatment, ref Subramanian et al., 2017; cited from earlier work.
Data set [9] relates to STS-109 human UPS cells. Description: proliferation assay. The data set is classed as cell-based. The note with it: 10 μM daily for 8 days.
In data set [10] the test system is HT-1080 fibrosarcoma cells. The data set can be described thus: proliferation assay. The data set is classed as cell-based. As to conditions: 10 μM every 24 hours for 3 days.
For data set [11], the system named is YAP1 target genes (CTGF and CYR61). Description: qPCR of YAP1 and target genes in H9 hPSCs. The data set is classed as cell-based, human. As to conditions: 24 hrs. (In qPCR the cycle at which signal appears reflects the starting amount.)
Data set [12] has as its system YAP1. The data set can be described thus: YAP1 immunofluorescence and Western blot in H9 hPSCs. As to conditions: H9 cells, 10 μM. The data set is classed as cell-based, human.
Data set [13] concerns Yap1. Description: qRT-PCR of Yap1 and sarcoma target genes in KP230 cells. The data set is classed as cell-based, mouse.
Data set [14] concerns A375 cells. As to conditions: 6 and 24 hours, ref Subramanian et al., 2017; cited from earlier work.
Data set [15] has as its system KP230 cells. Description: proliferation assay. The data set is classed as cell-based, mouse. The note with it: 10 μM every 24 hours for 3 days.
Data set [16] relates to TEAD-YAP interaction. The note with it: HEK-TIYL cells; ref PubChem; cited from earlier work.
In data set [17] the test system is TC32 human Ewing’s family sarcoma cells. The data set can be described thus: proliferation assay. As to conditions: 10 μM every 24 hours for 3 days. The data set is classed as cell-based.
In data set [18] the test system is KP230, TC32, STS-109, HT-1080, HCT-116 cells. The data set can be described thus: trypan blue staining for toxicity. The data set is classed as cell-based. The note with it: 10 μM, any of the cell lines tested.
For data set [19], the system named is Yap1. Description: Yap1 Western blot and immunofluorescence in KP230 cells. As to conditions: 10 μM daily. The data set is classed as cell-based, mouse. For orientation: A western blot detects proteins with antibodies after separation by electrophoresis.
The test system of data set [20] is KP230 cells. Description: RNA sequencing and gene set enrichment analysis in KP230 cells. The data set is classed as cell-based, mouse. As to conditions: 10 μM. The method in brief: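 KP230 cells (murine Kras/Trp53 tumour-derived) grown in DMEM with 10% FBS, 1% L-glutamine and 1% P/S at 37C, 5% CO2. Kept at ≤20 passages and about 50% confluence. Treated with 10 μM test compound or an equal volume of DMSO. Total RNA isolated by RNeasy Mini with on-column DNase digestion, then sequenced.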

The test system of data set [21] is HCT-116 colon cancer cells. The data set can be described thus: proliferation assay. The data set is classed as cell-based. The note with it: 10 μM every 24 hours for 3 days, YAP1-independent line.
The test system of data set [22] is YAP1. The data set can be described thus: YAP1-responsive TEAD luciferase reporter assay in HEK-293 cells. The data set is classed as cell-based. As to conditions: 10μM, 48h of YAP overexpression. On the technique in general: In a reporter assay the amount or activity of a reporter protein is the signal.
The test system of data set [23] is HEK293, HepG2, A549 cells. As to conditions: ref PubChem; cited from earlier work.
Data set [24] concerns mesenchymal lineage periosteal cells. Description: qPCR of Hippo components in murine periosteal cells. The data set is classed as cell-based, mouse. As to conditions: 5μM. The method in brief: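 Periosteal cells from 4-day femoral fracture callus of 3 female 15-week CMV-Cre;R26R-rtTA;tetO-YAPS127A mice (C57Bl/6 background). Cultured in α-MEM with 15% FBS, 1% GlutaMAX and 1% P/S. Test compound given at 5 μM. 1 μM doxycycline for 48 h induced YAPS127A as positive control for YAP1 mRNA.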

pIC50: −log10 of the molar value.

Sequence of human CSNK1A1 (P48729 whole entry): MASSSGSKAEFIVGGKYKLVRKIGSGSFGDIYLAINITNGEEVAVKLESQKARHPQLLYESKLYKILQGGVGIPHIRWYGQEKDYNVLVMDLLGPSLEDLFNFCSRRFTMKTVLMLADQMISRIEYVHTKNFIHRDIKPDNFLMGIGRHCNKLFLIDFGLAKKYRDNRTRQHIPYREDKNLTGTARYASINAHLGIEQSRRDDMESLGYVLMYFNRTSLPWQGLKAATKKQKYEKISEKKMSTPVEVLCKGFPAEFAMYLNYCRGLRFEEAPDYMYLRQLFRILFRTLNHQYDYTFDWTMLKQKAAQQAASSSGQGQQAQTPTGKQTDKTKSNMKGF

In the case of `Nc1nc(Nc2ccccc2)nc2c1ncn2C1OC(CO)C(O)C1O` (stereo not drawn) [BRD-A64933752], the “influence on p38 activity (two-sided t-test)” value in data set [1] is “potential inhibitors”.

Take `Cc1ccc(-c2nn(C(C)(C)C)c3ncnc(N)c23)cc1` [PP1]: the “effect in PPARG (FABP4) reporter assay” value in [2] is reported as “reporter activation”.

Take `CO[C@@H]1CN(C)C(=O)c2ccc(NC(=O)c3ccc(-c4ccccc4)cc3)cc2OC[C@H](C)NC[C@@H]1C` [BRD-K28862419, N-((3S,6S,7S)-7-methoxy-3,6,9-trimethyl-10-oxo-3,4,5,6,7,8,9,10-octahydro-2H-benzo[k][1]oxa[4,9]diazacyclododecin-13-yl)-[1,1′-biphenyl]-4-carboxamide]: in [3], the KP230 cell viability result is on record as “modestly yet significantly reduced”. Moreover, in data set [4], the “proliferation in U2OS Cell Painting images” value is recorded as −2.0 st dev. The PAX8 inhibition entry in data set [5] is given as “inhibits”.

On to `CCCCCCCCCCCCCC(=O)O[C@@H]1[C@@H](C)[C@@]2(O)[C@@H](C=C(CO)C[C@]3(O)C(=O)C(C)=C[C@@H]23)[C@@H]2C(C)(C)[C@]12OC(C)=O` [Phorbol 12-myristate 13-acetate], for which, in [2], the “effect in PPARG (FABP4) reporter assay” value is “Inhibitors”.

For the molecule `COC1(C[S@@+]([O-])c2ccccc2)CCN(CCc2c[nH]c3ccc(F)cc23)CC1` [BRD-K52394958], the “influence on p38 activity (alternative statistical test)” value in data set [1] was “identified via an alternative statistical test”.

In the case of `Fc1ccc(-c2nc3n(c2-c2ccncc2)CCS3)cc1` [SKF-86002, reference compound], the “inhibitory IC50 concentrations, CSNK1A1” value in data set [6] (at Km ATP) is given as “nanomolar range”.

As to `CCCCNc1cc(C(=O)O)cc(S(N)(=O)=O)c1Oc1ccccc1` [BRD-K38197229], the “influence on p38 activity (two-sided t-test)” value in data set [1] is given as “potential inhibitors”.

As for `CCc1cc(-c2n[nH]c(C)c2-c2ccc3c(c2)OCCO3)c(O)cc1O` [CCT018159], the “effect in PPARG (FABP4) reporter assay” value in data set [2] is listed as “Inhibitors”.

For `C[C@@H]1CN([C@@H](C)CO)C(=O)CCCn2nncc2CO[C@@H]1CN(C)C(=O)Nc1ccnc(N2CCOCC2)c1` [BRD-K65952656], the “binding to native kinases in full KINOMEscan panel” value in data set [7] was “failed to bind any native kinases”. Besides, the pIC50 (usually −log10 of the IC50, conventionally taken in molar units) in [6] (read-out: inhibition of CSNK1A1 IC50) was 4.92.

As to `CC(C)(C)n1nc(-c2ccc(Cl)cc2)c2c(N)ncnc21` [PP2], in [2], the “effect in PPARG (FABP4) reporter assay” value is “reporter activation”.

As to `c1ccc(CNc2ncnc3ccccc23)cc1` [NB4A, N-Benzylquinazolin-4-amine], in [8], the “TAZ mRNA z-score” value is 2.04 and the “YAP1 mRNA z-score” value was 3.16. Further, the “proliferation of STS-109 cells” value in data set [9] is “did not affect”. In [10], the “proliferation of HT-1080 cells” value is listed as “did not affect”. For the same molecule, in [11], the “YAP1 mRNA expression” value is “did not affect”. In addition, the “expression of YAP1 target genes (CTGF and CYR61)” value in data set [11] (dose-dependent) is given as “increased”. The YAP1 nuclear localization entry in data set [12] (24 hours) is “increased”. In [12] (24 hrs), the “YAP1 S127 phosphorylation” value is “reduced” and the “total YAP1 protein levels” value was “decreasing”. Further, the “transcription of Yap1, its sarcoma target genes (Foxm1, Ccl2, Hbegf, Birc5, Rela) and Amot” value in data set [13] is “did not directly alter”. In data set [14], the “YAP1 mRNA z-score” value is ~ −0.7. The “proliferation of KP230 cells” value in data set [15] is “inhibited”. In addition, in [16], the “activity in assay detecting inhibitors of TEAD-YAP interaction” value is “showed activity”. For the same molecule, the “proliferation of TC32 cells” value in [17] is listed as “inhibited”. In addition, the “overt toxicity by trypan blue staining” value in data set [18] is on record as “did not exhibit overt toxicity”. For the same molecule, the Yap1 nuclear localization entry in data set [19] is on record as “significantly attenuated”. In data set [19] (after 72 hours), the Yap1 protein levels result is reported as “reduced”. In data set [20], the “epithelial-mesenchymal transition, angiogenesis and glycolysis pathways (GSEA)” value is listed as “down-regulated”; the “interferon alpha and gamma response pathways (GSEA)” value is listed as “up-regulated”. Moreover, the “proliferation of HCT-116 cells” value in [21] is on record as “did not affect”. In addition, the “effect in YAP1-responsive reporter assay” value in data set [22] is “no effect”.

For the molecule `CO[C@@H]1CN(C)C(=O)c2cc(NC(=O)Nc3ccc(C(F)(F)F)cc3)ccc2OC[C@@H](C)NC[C@@H]1C` [BRD-K34692511, 1-[(4R,7S,8S)-8-methoxy-4,7,10-trimethyl-11-oxo-2-oxa-5,10-diazabicyclo[10.4.0]hexadeca-1(12),13,15-trien-14-yl]-3-[4-(trifluoromethyl)phenyl]urea], the “proliferation in U2OS Cell Painting images” value in [4] is listed as “none of these impacts”. Also, in data set [23], the “inhibition of cell proliferation AC50” value is on record as “none of these impacts”. Further, the “mRNA levels of Hippo components including Yap1 and Cyr61” value was “not at 1 and 4 hours” in data set [24] (1 and 4 hours); “substantially upregulated” in data set [24] (48 hours). Besides, the PAX8 inhibition entry in data set [5] is listed as “none of these impacts”.
